High-throughput results: PubChem BioAssay, Sanford-Burnham Center for Chemical Genomics
SUMO1-SIM PPI = modulators of human SUMO1-mediated protein-protein interactions. P63165. SUMO1 binding to a labelled peptide, TR-FRET, 1 h. inhibition, % at 20 µM. 360,000 tested, 0.33% active. AID 602429; in the data active = inhibition above about 37%
Scp-1 inhibitor = inhibitors of human Scp-1 phosphatase; 340,000 tested, 0.88% active; inhibition, % at 20 µM; Q9GZU7; Recombinant Scp1, phosphopeptide, malachite green phosphate absorbance;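 active = inhibition above about 50% at 20 µM, limit read from the data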;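 also: plate controls were DMSO wells with enzyme for no effect and wells lacking enzyme for full effect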
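Test system: SCP-1 phosphatase catalytic domain, residues 76-261; measured by: colorimetric phosphate reagent with accelerator and stabiliser, absorbance at 630 nm; timing: enzyme reaction 45 min at room temperature, colour 5 min, stabilisation 30 min; also added: Phosphorylated 17-residue peptide substrate; compound dosing: one concentration, 20 µM, with 1.0% DMSO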
NadD inh = NadD (S. aureus) enzyme inhibition; purified NadD enzyme, colorimetric absorbance read-out; inhibition, % at 20 µM; 360,000 tested, 0.78% active; in the data active = inhibition above about 26%
STEP block = inhibitors of human striatal-enriched phosphatase STEP; P54829; recombinant STEP, OMFP fluorogenic substrate, fluorescence; inhibition, % at 20 µM; 360,000 tested, 0.25% active; AID 588621;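 active = inhibition at 20 µM, scaled per plate between control wells, above about 37%, limit read from the data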;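 also: 0% = DMSO with enzyme and substrate and 100% = substrate only without enzyme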
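Test system: STEP tyrosine phosphatase / Reagent: OMFP at 25 µM / Doses: 20 µM, 1% DMSO / Read-out: percent inhibition scaled to no-enzyme and uninhibited-enzyme controls, plate-pattern corrected / Detection: FITC-channel fluorescence of OMFP product / Medium: Bis-Tris buffer pH 6.0, 2.5 mM DTT, 0.005% Tween 20 / Schedule: 20 min at room temperature, dark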
DNMT1 block = DNMT1 (human) enzyme inhibition; DNMT1 molecular beacon, Hinp1I cleavage, fluorescence; AID 588458; 360,000 tested, 0.83% active; inhibition (reported as % activation of signal), % at 10 µM; P26358; in the data active = inhibition above about 50%
Target sequence (P26358 504-1616 limits assumed): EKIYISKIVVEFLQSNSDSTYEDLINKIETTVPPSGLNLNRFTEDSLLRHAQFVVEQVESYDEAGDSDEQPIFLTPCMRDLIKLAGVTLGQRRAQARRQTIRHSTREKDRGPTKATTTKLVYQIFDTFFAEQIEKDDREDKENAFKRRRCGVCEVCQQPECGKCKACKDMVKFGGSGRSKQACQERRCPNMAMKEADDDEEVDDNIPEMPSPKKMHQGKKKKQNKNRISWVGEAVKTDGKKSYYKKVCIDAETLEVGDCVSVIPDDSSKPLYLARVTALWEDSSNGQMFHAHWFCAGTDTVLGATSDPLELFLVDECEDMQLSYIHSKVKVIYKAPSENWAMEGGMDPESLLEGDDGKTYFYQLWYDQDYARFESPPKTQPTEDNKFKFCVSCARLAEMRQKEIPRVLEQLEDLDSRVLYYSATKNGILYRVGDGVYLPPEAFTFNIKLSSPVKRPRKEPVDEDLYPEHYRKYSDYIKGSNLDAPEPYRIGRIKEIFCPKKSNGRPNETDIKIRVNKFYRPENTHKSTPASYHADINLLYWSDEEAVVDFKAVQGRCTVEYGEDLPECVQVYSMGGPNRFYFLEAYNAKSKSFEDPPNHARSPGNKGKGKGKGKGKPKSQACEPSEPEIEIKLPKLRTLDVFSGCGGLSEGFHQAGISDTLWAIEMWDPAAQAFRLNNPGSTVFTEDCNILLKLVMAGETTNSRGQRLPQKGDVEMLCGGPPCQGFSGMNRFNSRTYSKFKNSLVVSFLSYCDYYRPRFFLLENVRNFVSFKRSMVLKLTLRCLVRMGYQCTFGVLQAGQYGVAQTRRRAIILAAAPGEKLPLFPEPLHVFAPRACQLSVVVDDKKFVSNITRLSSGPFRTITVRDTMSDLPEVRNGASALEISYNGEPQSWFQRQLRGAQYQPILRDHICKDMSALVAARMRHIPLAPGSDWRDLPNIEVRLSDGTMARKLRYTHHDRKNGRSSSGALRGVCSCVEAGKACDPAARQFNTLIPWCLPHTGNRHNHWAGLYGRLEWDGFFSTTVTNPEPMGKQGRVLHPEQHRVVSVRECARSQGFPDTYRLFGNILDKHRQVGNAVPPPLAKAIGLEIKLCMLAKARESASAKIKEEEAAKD
LMPTP inh = blocks human LMPTP phosphatase; P24666; recombinant LMPTP-A, OMFP fluorogenic substrate, fluorescence intensity; inhibition, % at 20 µM; 360,000 tested, 0.22% active; AID 651560;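 active = compounds that cut the enzyme signal by at least half of the control window in the single-dose screen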;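 also: plate controls were DMSO wells with enzyme plus substrate for no effect and substrate without enzyme for full effect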
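Test system – LMPTP-A phosphatase enzyme · Quantity – 0.625 nM LMPTP-A final · Reagent – OMFP substrate, 400 µM final · Dosing – one test concentration per compound, 20 µM, with 3% DMSO overall · Timing – 50 min enzyme reaction at room temperature, protected from light · Detection – fluorescence intensity · Controls – substrate-only low control, DMSO enzyme-plus-substrate high control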
Scp1 confirm = Scp-1 (human) inhibition, single-dose confirmed. shares compounds with Scp-1 inhibitor. recombinant SCP-1 catalytic domain, phosphate release, malachite green absorbance. inhibition, % at 20 µM. 2,500 tested, 61% active. AID 540281;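 also: plate controls were DMSO with enzyme for no effect and buffer wells lacking enzyme for full effect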
MG interference = counter-screen for Scp-1 inhibitors: colorimetric interference; shares compounds with Scp-1 inhibitor; Colorimetric interference counterscreen, malachite green absorbance 630 nm; apparent inhibition (interference), % at 20 µM; 2,500 tested, under 10 active; AID 540313;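 also: compounds added after enzyme reaction finished so only phosphate colour detection is probed; plate controls were DMSO wells with completed Scp-1 reaction for no effect and substrate wells lacking enzyme for full effect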
Scp-1 Tm shift = binds human Scp-1, shifting its melting temperature. shares compounds with Scp-1 inhibitor. Recombinant SCP1, Sypro Orange thermal shift Tm. thermal shift relative to vanadate control, % at 40 µM. 1,500 tested, 25% active;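 active = substances whose mean melting-temperature shift, as a percentage of the reference inhibitor's shift, reaches about 5.3%, limit read from the data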;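 also: 0% = Tm of DMSO wells and 100% = Tm with sodium orthovanadate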
The depositor's hits bear a star; / = no result given. In the library only some 2.3% were active in any assay of this set; here they are far more common.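 The calls were made as follows, unless noted: active = inhibition of at least 30% at 20 µM; inactive = the rest.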

SMILES | SUMO1-SIM PPI | Scp-1 inhibitor | NadD inh | STEP block | DNMT1 block | LMPTP inh | Scp1 confirm | MG interference | others
CCCCN1CC(COCc2ccccc2)Oc2cccc(Oc3cc(C)c(C)c(C)c3)c2S1(=O)=O (centres undefined) | 0 | -25 | 7 | 3 | 5 | 2 | / | /
COc1cc2c(C#CCO)c(-c3ccc(C#N)cc3)oc(=O)c2cc1OC | 62* | 67* | -4 | 25 | -28 | 4 | 33* | 6 | Scp-1 Tm shift=5
CCc1nnc(NC(=O)c2cc(-c3ccccn3)nc3ccccc23)s1 | 12 | -3 | 6 | -4 | 1 | 0 | / | /
O=C(CSc1ncnc2sc3c(c12)CCC3)N1CCOCC1 | 13 | 54* | -2 | 14 | 27 | 6 | 56* | -10 | Scp-1 Tm shift=1
C[C@H](CO)N1C[C@H](C)[C@@H](CN(C)C(=O)Nc2ccc3c(c2)OCO3)Oc2ccc(NS(=O)(=O)c3cn(C)cn3)cc2C1=O | 4 | 69* | -1 | 0 | 5 | 0 | -8 | -20
O=c1[nH]n2c(=O)c3c([nH]c2c1N=Nc1cccc(Cl)c1)CCCC3 | 5 | 95* | 25 | 4 | 0 | 5 | 46* | -18 | Scp-1 Tm shift=30*
CC(C)C[C@@H](CN1C(=O)C(=O)NC[C@@H]1CC(C)C)NC(=O)Cc1ccccc1 | 4 | -3 | -2 | 1 | 2 | 0 | -8 | -8
O=C(NCCN1CCNC1=O)C1CCC(=O)N(Cc2ccccc2F)C1 (centres undefined) | 4 | -7 | -21 | -3 | 3 | -2 | -17 | -16
Cn1c(=O)c(C(=O)CN2CC(=O)Nc3ccccc32)c(N)n(Cc2ccccc2)c1=O | 2 | -7 | -1 | 0 | 2 | 0 | -7 | -11
COc1ccc(NC(=O)CN(c2ccccc2)S(=O)(=O)N(C)C)cc1OC | 3 | 76* | 1 | 0 | 13 | 9 | 69* | -2 | Scp-1 Tm shift=-4
Cc1ccc(NC(=O)C2CCCN2S(=O)(=O)c2ccc3c(c2)n(C)c(=O)c(=O)n3C)c(C)c1 (centres undefined) | 4 | -12 | -3 | -2 | 0 | 0 | -10 | -11
O=C(NC1CCCC1)C(c1ccccc1)N(Cc1cccnc1)C(=O)Cc1cccs1 (centres undefined) | -2 | 10 | 1 | 0 | 6 | 0 | / | /
Cc1ccc(SCC(=O)Nc2ccc(-c3nnc(-c4ccco4)o3)cc2)cc1 | 2 | 70* | -4 | 13 | 16 | 30 | 77* | -7 | Scp-1 Tm shift=-21
O=c1cc(CN2CCN(S(=O)(=O)c3ccc4c(c3)OCCO4)CC2)c2ccc(O)cc2o1 | 1 | 19 | 15 | 0 | 1 | 5 | / | /
Cc1nn(-c2ccccc2)c2c1C(c1ccc(O)c(O)c1)N1C(=N2)C(Nc2ccccc2)=Nc2ccccc21 (centres undefined) | 1 | 1 | 18 | 2 | -16 | -1 | / | /
C[C@H](CO)N1C[C@H](C)[C@@H](CN(C)C(=O)NC2CCCCC2)Oc2ccc(NS(=O)(=O)c3ccccc3)cc2C1=O | 1 | -3 | 1 | 0 | -3 | -2 | / | /
COc1ccc(/C=N/NC(=O)CCn2c3ccccc3c3ccccc32)cc1O | -6 | 56* | 8 | -3 | -6 | 3 | -19 | -14
Cc1cccc(NC(=O)CSc2nc3nc4c(cc3c(=O)n2-c2ccccc2)CCCC4)c1 | -5 | 17 | 15 | 2 | -9 | 2 | / | /
COCCn1c(C)cc(C2=NNC(=NC3CC3)SC2)c1C | 3 | -5 | 2 | -1 | -6 | 0 | / | /
Cc1cc(=O)oc2cc(NC(=O)c3cc(F)ccc3F)ccc12 | 17 | 86* | -5 | 19 | 18 | 17 | 62* | -12 | Scp-1 Tm shift=-29
O=C(N/N=C/C(Cl)=C/c1ccccc1)c1ccc2c(c1)OCO2 | 2 | 101* | -2 | 38 | 8 | 56* | 53* | -18 | Scp-1 Tm shift=-15
O=C(N/N=C/c1ccncc1)c1ccncc1 | -3 | -7 | -1 | -2 | -1 | -1 | / | /
COc1ccccc1CNc1nc(NCc2cccs2)nc2ccsc12 | -1 | / | 11 | 2 | -8 | 27 | / | /
CC(C)(C)c1ccc(CS(=O)(=O)CC(O)CN2CCCC2=O)cc1 (centres undefined) | -2 | 1 | -9 | 2 | 1 | -2 | / | /
Cc1ccc(-c2cc(C(=O)N3CCN(c4ccc(F)cc4)CC3)c3ccccc3n2)o1 | -4 | 53* | 27 | 2 | 19 | 2 | 29 | -17
SMILES | SUMO1-SIM PPI | Scp-1 inhibitor | NadD inh | STEP block | DNMT1 block | LMPTP inh | Scp1 confirm | MG interference | others
CC1=NC(C(F)(F)F)(C(F)(F)F)C(C#N)=C(C)N1 | 0 | 56* | -2 | -3 | 1 | -1 | -8 | -5
Cc1cc(=O)oc2cc(NC(=O)c3ccccc3OC(F)F)ccc12 | 1 | -4 | -1 | 0 | -9 | 1 | / | /
COc1ccccc1OCCOc1ccc(/C=C2\C(=N)N3N=C(S(C)(=O)=O)SC3=NC2=O)cc1 | -3 | 80* | 25 | 3 | 1 | 12 | 56* | -12 | Scp-1 Tm shift=6.9*
COc1ccc(-c2[nH]ncc2CN2CCN(c3ccccn3)CC2)c(OC)c1 | -4 | -14 | -6 | -3 | -6 | 0 | / | /
CCOC(=O)c1cn(CC)c2cc3c(cc2c1=O)OCO3 | 8 | 64* | 0 | -1 | -2 | 0 | -12 | -5
COC(=O)[C@@]12C[C@@H](CC(=O)NCC3CCCCC3)C(=O)N(Cc3ccco3)C1=CCC(C)(C)C2 | -4 | / | / | / | / | 1 | / | /
C[C@H](NC(=O)c1ccccc1Cl)C(=O)OCc1cn2cc(Cl)ccc2n1 | -1 | -11 | 3 | -2 | 2 | -1 | / | /
COc1ccc(NC(=O)N(C)C[C@H]2Oc3ccc(NS(=O)(=O)c4c(C)noc4C)cc3C(=O)N([C@H](C)CO)C[C@@H]2C)cc1 | 2 | 58* | 1 | -2 | 12 | -1 | 10 | -17
C=CCn1cnc2c(c1=O)c1nc3ccccc3nc1n2/N=C/c1cccc(OC)c1OC | -5 | 96* | -11 | 27 | 18 | 13 | 62* | -16 | Scp-1 Tm shift=3
COc1ccc(S(=O)(=O)N(NC2=NS(=O)(=O)c3ccccc32)C(=O)C(C)C)cc1 | 2 | -3 | 2 | -3 | 2 | -2 | / | /
CC(/C=C/c1ccc(C)o1)=C\C(=O)O | 0 | -4 | -1 | 2 | 4 | -2 | / | /
CC(=O)OCC[n+]1c(C)n(-c2ccccc2)c2ccc(Cl)cc21 | -3 | 90* | 23 | -1 | 2 | -2 | -9 | -13
O=C(NCc1ccccn1)C1CCN(S(=O)(=O)c2cnc[nH]2)CC1 | 0 | 60* | -1 | -3 | 0 | 1 | 33* | -13 | Scp-1 Tm shift=-5
